Assay results published in ChEMBL document CHEMBL4359813, “Synthesis and antimycobacterial activity of imidazo[1,2-b][1,2,4,5]tetrazines” (2019).
In brackets after ≈: the same amount, converted by molar mass. Activity calls are given as the source filed them. No cut-off for these calls is given here.

How the values were obtained:
[1] = test system: Mycobacterium tuberculosis; assay: Antimycobacterial activity against Mycobacterium tuberculosis H37Rv in liquid medium; assay type: functional
How it was run: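 M. tuberculosis H37Rv; MIC determined in liquid medium on the automated Bactec MGIT 960 system.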

[2] = test system: Mycolicibacterium smegmatis; assay: Antimycobacterial activity against Mycobacterium smegmatis atR37 assessed as decrease in drug resistance development at 300 nmol/disc after 2 to 3 days by paper disc method; assay type: functional, organism-based
How it was run: (§1)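 Drug-resistant M. smegmatis mc2 155 mutants, isolated on M290 agar with 3.5-4× MIC of compound and resistance re-confirmed, grown in Middlebrook 7H9 (OADC, 0.1% Tween-80, 0.4% glycerol) to OD600 1.2. Diluted 1:9:10 culture:water:M290 and poured as top layer on M290 agar. Impregnated paper discs applied; 37 °C for 2–3 days. Halos measured to nearest 1 mm; triplicates, mean ± SD versus control strain.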

[3] = test system: Mycolicibacterium smegmatis; assay: Antimycobacterial activity against Mycobacterium smegmatis atR17 assessed as decrease in drug resistance development at 300 nmol/disc after 2 to 3 days by paper disc method; assay type: functional, organism-based
How it was run: (§2)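 Mutant M. smegmatis strains were grown in Middlebrook 7H9/OADC/Tween/glycerol to OD600 1.2. Cultures were diluted 1:9:10 (culture:water:M290) and overlaid on M290 agar. Commercial or impregnated paper discs were applied and plates incubated 2–3 days at 37 °C. Inhibition halos were measured to 1 mm, run in triplicate, mean ± SD.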

[4] = test system: Mycolicibacterium smegmatis; assay: Antimycobacterial activity against Mycobacterium smegmatis atR11 in liquid medium after 48 hrs by two-fold serial dilution method; assay type: functional; details: atR11, 48 h
How it was run: (§3)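 M. smegmatis resistant mutants were isolated on M290 agar containing 3.5-4× MIC of the test compound at 30°C and resistance was reconfirmed. MIC was then run in Lemco-Tw broth (Tween-80 0.05%). An overnight culture was diluted 1:200, and two-fold serial dilutions in DMSO were added. Plates were incubated at 37°C and 250 rpm for 48 h. MIC was read as the lowest concentration with no visible growth.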

[5] = test system: Mycolicibacterium smegmatis; assay: Antimycobacterial activity against Mycobacterium smegmatis atR10 in liquid medium after 48 hrs by two-fold serial dilution method; assay type: functional; details: atR10, 48 h; how it was run: as §3
[6] = test system: Mycolicibacterium smegmatis; assay: Antimycobacterial activity against Mycobacterium smegmatis atR10 assessed as decrease in drug resistance development at 300 nmol/disc after 2 to 3 days by paper disc method; assay type: functional, organism-based; how it was run: as §2
[7] = test system: Mycolicibacterium smegmatis; assay: Antimycobacterial activity against Mycobacterium smegmatis MC2 155 in liquid medium after 48 hrs by two-fold serial dilution method; assay type: functional; details: MC2 155, 48 h
How it was run: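 M. smegmatis mc2 155 grown overnight in Lemco-Tw broth, diluted 1:200 in fresh broth. […] Top wells could carry 4% DMSO. Incubated 48 h at 37 °C with shaking at 250 rpm. MIC is the lowest concentration with no visible growth.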

[8] = test system: Mycolicibacterium smegmatis; assay: Antimycobacterial activity against Mycobacterium smegmatis atR14 assessed as decrease in drug resistance development at 300 nmol/disc after 2 to 3 days by paper disc method; assay type: functional, organism-based; how it was run: as §2
[9] = test system: Mycolicibacterium smegmatis; assay: Antimycobacterial activity against Mycobacterium smegmatis atR33 in liquid medium after 48 hrs by two-fold serial dilution method; assay type: functional; details: atR33, 48 h; how it was run: as §3
[10] = test system: Mycolicibacterium smegmatis; assay: Antimycobacterial activity against Mycobacterium smegmatis atR33 assessed as decrease in drug resistance development at 300 nmol/disc after 2 to 3 days by paper disc method; assay type: functional, organism-based; how it was run: as §2
[11] = test system: Mycolicibacterium smegmatis; assay: Antimycobacterial activity against Mycobacterium smegmatis atR8 assessed as decrease in drug resistance development at 300 nmol/disc after 2 to 3 days by paper disc method; assay type: functional, organism-based; how it was run: as §1
[12] = test system: Mycolicibacterium smegmatis; assay: Antimycobacterial activity against Mycobacterium smegmatis atR40 assessed as decrease in drug resistance development at 300 nmol/disc after 2 to 3 days by paper disc method; assay type: functional, organism-based; how it was run: as §1
[13] = test system: Mycolicibacterium smegmatis; assay: Antimycobacterial activity against Mycobacterium smegmatis atR11 assessed as decrease in drug resistance development at 300 nmol/disc after 2 to 3 days by paper disc method; assay type: functional, organism-based; how it was run: as §2
[14] = test system: Mycolicibacterium smegmatis; assay: Antimycobacterial activity against Mycobacterium smegmatis atR2 in liquid medium after 48 hrs by two-fold serial dilution method; assay type: functional; details: atR2, 48 h; how it was run: as §3
[15] = test system: Mycolicibacterium smegmatis; assay: Antimycobacterial activity against Mycobacterium smegmatis atR14 in liquid medium after 48 hrs by two-fold serial dilution method; assay type: functional; details: atR14, 48 h; how it was run: as §3
[16] = test system: Mycolicibacterium smegmatis; assay: Antimycobacterial activity against Mycobacterium smegmatis MC2 155 in solid medium by two-fold serial dilution method; assay type: functional
How it was run: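 M290 soybean-casein agar plates carried two-fold compound dilutions, 8–64 or 8–128 µg/ml, some with extra 20 or 25 µg/ml plates.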

[17] = test system: Mycolicibacterium smegmatis MC2 155; assay: Inhibition of STPK in Mycobacterium smegmatis MC2 155 expressing aminoglycoside phophotransferase-8 assessed as growth inhibition at 50 nmol/disk after 18 hrs in presence of kanamycin by paper disk method
[18] = test system: Mycolicibacterium smegmatis; assay: Antimycobacterial activity against Mycobacterium smegmatis atR37 in liquid medium after 48 hrs by two-fold serial dilution method; assay type: functional; details: atR37, 48 h; how it was run: as §3
[19] = test system: Mycolicibacterium smegmatis; assay: Antimycobacterial activity against Mycobacterium smegmatis atR1 assessed as decrease in drug resistance development at 300 nmol/disc after 2 to 3 days by paper disc method; assay type: functional, organism-based; how it was run: as §2
[20] = test system: Mycolicibacterium smegmatis; assay: Antimycobacterial activity against Mycobacterium smegmatis atR1 in liquid medium after 48 hrs by two-fold serial dilution method; assay type: functional; details: atR1, 48 h; how it was run: as §3
[21] = test system: Mycolicibacterium smegmatis; assay: Antimycobacterial activity against Mycobacterium smegmatis atR9 in liquid medium after 48 hrs by two-fold serial dilution method; assay type: functional; details: atR9, 48 h; how it was run: as §3
[22] = test system: Mycolicibacterium smegmatis; assay: Antimycobacterial activity against Mycobacterium smegmatis atR8 in liquid medium after 48 hrs by two-fold serial dilution method; assay type: functional; details: atR8, 48 h; how it was run: as §3
[23] = test system: Mycolicibacterium smegmatis; assay: Antimycobacterial activity against Mycobacterium smegmatis atR40 in liquid medium after 48 hrs by two-fold serial dilution method; assay type: functional; details: atR40, 48 h; how it was run: as §3
[24] = test system: Mycolicibacterium smegmatis; assay: Antimycobacterial activity against Mycobacterium smegmatis atR19 in liquid medium after 48 hrs by two-fold serial dilution method; assay type: functional; details: atR19, 48 h; how it was run: as §3
[25] = test system: Mycolicibacterium smegmatis; assay: Antimycobacterial activity against Mycobacterium smegmatis atR17 in liquid medium after 48 hrs by two-fold serial dilution method; assay type: functional; details: atR17, 48 h; how it was run: as §3
[26] = test system: Mycolicibacterium smegmatis; assay: Antimycobacterial activity against Mycobacterium smegmatis atR19 assessed as decrease in drug resistance development at 300 nmol/disc after 2 to 3 days by paper disc method; assay type: functional, organism-based; how it was run: as §2
[27] = test system: Mycolicibacterium smegmatis; assay: Antimycobacterial activity against Mycobacterium smegmatis atR2 assessed as decrease in drug resistance development at 300 nmol/disc after 2 to 3 days by paper disc method; assay type: functional, organism-based; how it was run: as §2
[28] = test system: Mycolicibacterium smegmatis; assay: Antimycobacterial activity against Mycobacterium smegmatis atR37 assessed as decrease in drug resistance development at 40 nmol/disc after 2 to 3 days by paper disc method; assay type: functional, organism-based; how it was run: as §1
[29] = test system: Mycolicibacterium smegmatis; assay: Antimycobacterial activity against Mycobacterium smegmatis atR8 assessed as decrease in drug resistance development at 40 nmol/disc after 2 to 3 days by paper disc method; assay type: functional, organism-based; how it was run: as §1
[30] = test system: Mycolicibacterium smegmatis; assay: Antimycobacterial activity against Mycobacterium smegmatis atR2 assessed as decrease in drug resistance development at 40 nmol/disc after 2 to 3 days by paper disc method; assay type: functional, organism-based; how it was run: as §2
[31] = test system: Mycolicibacterium smegmatis; assay: Antimycobacterial activity against Mycobacterium smegmatis atR1 assessed as decrease in drug resistance development at 40 nmol/disc after 2 to 3 days by paper disc method; assay type: functional, organism-based; how it was run: as §2
[32] = test system: Mycolicibacterium smegmatis MC2 155; assay: Inhibition of STPK in Mycobacterium smegmatis MC2 155 expressing aminoglycoside phophotransferase-8 assessed as growth inhibition at 5 nmol/disk after 18 hrs in presence of kanamycin by paper disk method
[33] = test system: Mycolicibacterium smegmatis; assay: Antimycobacterial activity against Mycobacterium smegmatis atR10 assessed as decrease in drug resistance development at 40 nmol/disc after 2 to 3 days by paper disc method; assay type: functional, organism-based; how it was run: as §2
[34] = test system: Mycolicibacterium smegmatis; assay: Antimycobacterial activity against Mycobacterium smegmatis atR40 assessed as decrease in drug resistance development at 40 nmol/disc after 2 to 3 days by paper disc method; assay type: functional, organism-based; how it was run: as §1
[35] = test system: Mycolicibacterium smegmatis; assay: Antimycobacterial activity against Mycobacterium smegmatis atR19 assessed as decrease in drug resistance development at 40 nmol/disc after 2 to 3 days by paper disc method; assay type: functional, organism-based; how it was run: as §2
[36] = test system: Mycolicibacterium smegmatis; assay: Antimycobacterial activity against Mycobacterium smegmatis atR33 assessed as decrease in drug resistance development at 40 nmol/disc after 2 to 3 days by paper disc method; assay type: functional, organism-based; how it was run: as §2
[37] = test system: Mycolicibacterium smegmatis; assay: Antimycobacterial activity against Mycobacterium smegmatis atR17 assessed as decrease in drug resistance development at 40 nmol/disc after 2 to 3 days by paper disc method; assay type: functional, organism-based; how it was run: as §2
[38] = test system: Mycolicibacterium smegmatis; assay: Antimycobacterial activity against Mycobacterium smegmatis atR14 assessed as decrease in drug resistance development at 40 nmol/disc after 2 to 3 days by paper disc method; assay type: functional, organism-based; how it was run: as §2
[39] = test system: Mycolicibacterium smegmatis; assay: Antimycobacterial activity against Mycobacterium smegmatis atR11 assessed as decrease in drug resistance development at 40 nmol/disc after 2 to 3 days by paper disc method; assay type: functional, organism-based; how it was run: as §2

| Compound | MIC [1] | MIC [4] | MIC [5] | MIC [7] | MIC [9] | MIC [14] | MIC [15] | MIC [16] | MIC [18] | MIC [20] | MIC [21] | MIC [22] | MIC [23] | MIC [24] | MIC [25] | inhibition zone (IZ) [32] | other results |
| --- | --- | --- | --- | --- | --- | --- | --- | --- | --- | --- | --- | --- | --- | --- | --- | --- | --- |
| Cc1cc(C)n(-c2nnc3ncc(SC(C)C)n3n2)n1 | 3.5 µM (≈ 1.01 µg/mL) | 512 µg/mL (≈ 1770 µM) | 512 µg/mL (≈ 1770 µM) | 221 µM (≈ 64 µg/mL) | 512 µg/mL (≈ 1770 µM) | 1020 µg/mL (≈ 3540 µM) | 256 µg/mL (≈ 885 µM) | 221 µM (≈ 64 µg/mL) | 512 µg/mL (≈ 1770 µM) | 512 µg/mL (≈ 1770 µM) | 256 µg/mL (≈ 885 µM) | 512 µg/mL (≈ 1770 µM) | 512 µg/mL (≈ 1770 µM) | 256 µg/mL (≈ 885 µM) | 256 µg/mL (≈ 885 µM) | – | Activity [2]: inactive; Activity [3]: inactive; Activity [6]: inactive; Activity [8]: inactive; Activity [10]: inactive; Activity [11]: inactive; Activity [12]: inactive; Activity [13]: inactive; inhibition zone (IZ) [17]: 13.3 mm; Activity [19]: inactive; Activity [26]: inactive; Activity [27]: inactive |
| Cc1cc(C)n(-c2nnc3ncc(Sc4ccccc4)n3n2)n1 | 3.1 µM (≈ 1 µg/mL) | > 64 µg/mL | > 64 µg/mL | 99 µM (≈ 32 µg/mL) | > 64 µg/mL | > 64 µg/mL | > 64 µg/mL | 61.8 µM (≈ 20 µg/mL) | > 64 µg/mL | > 64 µg/mL | > 64 µg/mL | > 64 µg/mL | > 64 µg/mL | > 64 µg/mL | > 64 µg/mL | 11.5 mm | Activity [28]: inactive; Activity [29]: inactive; Activity [30]: inactive; Activity [31]: inactive; Activity [33]: inactive; Activity [34]: inactive; Activity [35]: inactive; Activity [36]: inactive; Activity [37]: inactive; Activity [38]: inactive; Activity [39]: inactive |
| Cc1cc(C)n(-c2nnc3nc(-c4ccccc4)c(SC(C)C)n3n2)n1 | – | – | – | – | – | – | – | – | – | – | – | – | – | – | – | 11 mm | – |
